We go through seven compounds from PMC4167792 (Analytical biochemistry, 2013).

One assay deals with SIRT6 protein (Gallus gallus, UniProt A0A8V1A309). Nature of the assay: Frontal affinity chromatography on the SIRT6-OT column. The class given is binding, chicken. The settings on record: for Kd: SIRT6-OT column, ammonium acetate 10 mM pH 7.4:methanol 90:10, 0.2 mM NAD+, non-linear regression.
The next assay relates to SIRT6. As to the kind of experiment: Histone deacetylation assay by mass spectrometry on SIRT6-coated magnetic beads. The settings on record: 10 μM of each compound, H3K9Ac peptide, 0.2 mM NAD+, 4 h at 37°C. The assay is classed as biochemical, chicken. In a few lines: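 SIRT6 was coupled by its C-terminus to amine-terminated magnetic beads (1 μm). Beads were incubated in 50 μL of 50 mM Tris-HCl pH 8.0, 150 mM NaCl, 1 mM DTT with 5 μg of H3K9Ac peptide (residues 1–21). p-Aminohippuric acid was added as internal standard. The supernatant, taken after magnetic separation, was run on C18 LC-ESI-MS, positive-ion SIM at m/z 922.4 (acetylated) and 908.4 (deacetylated).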

Assay [1] has as its system quercetin binding site of SIRT6. Nature of the assay: Frontal displacement chromatography of quercetin on the SIRT6-OT column. Set-up: species or system chicken. As to conditions: 10 μM polyphenol in mobile phase in the presence of 5 μM quercetin. In a few lines: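 Full-length chicken SIRT6, expressed in E. coli as a GST fusion, thrombin-cleaved and purified by size exclusion. Coupled inside an open tubular capillary (30 cm × 100 μm i.d.) with EDC/Sulfo-NHS in 100 mM MES pH 5.5, 18 h at 4°C. Frontal runs at room temperature, 0.05 mL min^-1, in 10 mM ammonium acetate pH 7.4:methanol (90:10) with 0.2 mM NAD⁺. ESI-MS detection; retention-volume shift recorded.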

“And” between values parts separate entries of the source, which are not always exact repeats. Equal values may be shown once.

One may read the Kd as the concentration at which binding is half-saturated. Lower therefore signals a tighter complex.

Regarding `O=c1c(O)c(-c2ccc(O)cc2)oc2cc(O)cc(O)c12` [Kaempferol], the Kd at SIRT6 protein was 3.88 ± 0.57 µM. In addition, the “% inhibition of deacetylation relative to control” value in the assay with SIRT6 is reported as 48.6 ± 6.0%.

Turning to `O=c1c(-c2ccc(O)cc2)coc2cc(O)cc(O)c12` [genistein, Genistein], the “displacement of quercetin (change in retention)” value in assay [1] is recorded as 2.5 min.

Take `O=C1C[C@@H](c2ccc(O)cc2)Oc2cc(O)cc(O)c21` [Naringenin]: the Kd on SIRT6 protein is 6.6 µM and 6.62 µM. Further, the “fold decrease in affinity for the SIRT6 protein” value on SIRT6 protein (naringenin vs apigenin (saturation of the C ring double bond)) is given as 3 fold. For the same compound, the “% inhibition of deacetylation relative to control” value in the assay with SIRT6 is on record as 31.0 ± 5.3%.

On to `O=c1cc(-c2ccc(O)c(O)c2)oc2cc(O)cc(O)c12` [Luteolin], for which the “displacement of quercetin (change in retention)” value in assay [1] is on record as 38.1 min. This compound also gave a Kd on SIRT6 protein of 1.78 ± 0.64 µM. Further, the “% inhibition of deacetylation relative to control” value with SIRT6 is listed as 53.7 ± 17.7%.

As for `O=c1cc(-c2ccc(O)cc2)oc2cc(O)cc(O)c12` [Apigenin], on SIRT6 protein, the equilibrium dissociation constant (Kd) is 1.9 µM and 1.92 µM. The “% inhibition of deacetylation relative to control” value in the assay with SIRT6 came out at 39.0 ± 5.9%.

Take `O=c1cc(-c2ccc(O)cc2)oc2c([C@@H]3O[C@H](CO)[C@@H](O)[C@H](O)[C@H]3O)c(O)cc(O)c12` [Vitexin]: the “displacement of quercetin (change in retention)” value in assay [1] was 16.5 min. This compound also displayed an equilibrium dissociation constant (Kd) on SIRT6 protein of 15.3 µM. Moreover, the “% inhibition of deacetylation relative to control” value in the assay with SIRT6 was 24.9 ± 0.9%.

As to `O=c1c(O)c(-c2ccc(O)c(O)c2)oc2cc(O)cc(O)c12` [Quercetin], the breakthrough volume at SIRT6 protein (2 μM quercetin on SIRT6-OT column) is reported as 5.25 mL. Besides, the “midpoint of the breakthrough curve” value at SIRT6 protein (2 μM quercetin on SIRT6-OT column, 0.05 mL/min) is listed as 105 min. The same compound gave a Kd at SIRT6 protein of 4.09 ± 2.26 µM. Besides, the “% inhibition of deacetylation relative to control” value with SIRT6 is on record as 46.6 ± 2.3%.
